Laboratory results: ChEMBL document CHEMBL1122876, “Quantitative structure-activity relationship of antifolate inhibition of bacteria cell cultures resistant and sensitive to methotrexate” (1985)
“And” between values parts separate entries of the source, which are not always exact repeats. Equal entries are not always repeated.

Key:
Escherichia coli [1] = experiment: Inhibition of growth of methotrexate-sensitive (MB1417) strain of Escherichia coli cells.; assay type: functional
Summary of the method: (§1)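 E. coli cultures kept on nutrient agar slants. Inoculum from two serial 24 h, 37 °C transfers in glucose-salts medium with 0.6% vitamin-free acid-hydrolyzed casein, washed twice, then diluted to about 15 cells/mL. Each 10 mL tube held basal medium, 25% glucose solution (1 mL) and inhibitor dissolved in water or 0.04 M HCl, diluted in sterile water. C = molar concentration giving 50% culture inhibition.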

Escherichia coli [2] = experiment: Inhibition of growth of methotrexate-resistant (MB1428) strain of Escherichia coli cells.; assay type: functional; summary of the method: as §1
Escherichia coli [3] = experiment: Inhibition of growth of methotrexate sensitive (MB1417) strain of Escherichia coli cells; assay type: functional; summary of the method: as §1
Escherichia coli [4] = experiment: Inhibition of growth of methotrexate resistant (MB1428) strain of Escherichia coli cells; assay type: functional; summary of the method: as §1
[5] = biological target: T1, Dihydrofolate reductase type 1 (Escherichia coli) (UniProt P00382)
T1 sequence (whole entry): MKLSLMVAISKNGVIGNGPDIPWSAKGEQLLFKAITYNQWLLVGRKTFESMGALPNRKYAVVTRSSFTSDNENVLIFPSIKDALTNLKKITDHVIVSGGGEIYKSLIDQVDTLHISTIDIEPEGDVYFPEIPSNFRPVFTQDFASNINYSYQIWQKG

Escherichia coli [6] = experiment: Compound was evaluated for the inhibition of growth of methotrexate sensitive (MB1417) strain of Escherichia coli cells; d=values could not be determined due to solubility problems encountered with these congener; assay type: functional, organism-based; summary of the method: as §1
Escherichia coli [7] = experiment: Compound was evaluated for the inhibition of growth of methotrexate resistant (MB1428) strain of Escherichia coli cells; d=values could not be determined due to solubility problems encountered with these congener; assay type: functional, organism-based; summary of the method: as §1
Escherichia coli [8] = experiment: The compound was evaluated for the inhibition of growth of methotrexate resistant (MB1428) strain of Escherichia coli cells; d=values could not be determined due to solubility problems encountered with these congener; assay type: functional, organism-based

SMILES	Log 1/C (Escherichia coli [1])	Log 1/C (Escherichia coli [2])	also measured
CS(=O)(=O)Oc1cccc(Cc2cnc(N)nc2N)c1	4.59	3.35	
COc1cc(Cc2cnc(N)nc2N)cc(OC)c1Br [BRODIMOPRIM]	6.67	5.69	
CCCCCCOc1ccc(Cc2cnc(N)nc2N)cc1	4.79	4.55	
COCCOc1c(OC)cc(Cc2cnc(N)nc2N)cc1OC [TETROXOPRIM]	5.83	4.72	
CCc1cccc(OCc2cccc(N3C(N)=NC(N)=NC3(C)C)c2)c1			Log 1/C (Escherichia coli [3]): 3.67; Log 1/C (Escherichia coli [4]): 3.98; Log 1/Ki app [5]: 5.95
CCCCCCOc1cccc(Cc2cnc(N)nc2N)c1	4.81	4.53	
CCCCOc1ccc(Cc2cnc(N)nc2N)cc1	4.76	4.01	
COc1ccc(OC)c(Cc2cnc3nc(N)nc(N)c3c2C)c1 [PIRITREXIM]	5.95	4.56	
CN(Cc1cnc2nc(N)nc(N)c2n1)c1ccc(C(=O)N[C@@H](CCC(=O)O)C(=O)O)cc1 [METHOTREXATE]	3.76	2.7	
CC1(C)N=C(N)N=C(N)N1c1ccc(Cl)cc1 [CYCLOGUANIL]	2.47	2.5	
C=C(C)c1c(OC)cc(Cc2cnc(N)nc2N)cc1OC	6.63	5.66	
CC1(C)N=C(N)N=C(N)N1c1cccc(OCCOc2cccc(C(F)(F)F)c2)c1	4.01	4.14	
Nc1ncc(Cc2ccccc2)c(N)n1	4.28	2.92	
Nc1ncc(Cc2ccc(Br)cc2)c(N)n1	5.12	3.69	
CCCCCCCCOc1cccc(Cc2cnc(N)nc2N)c1		4.41	Log 1/C (Escherichia coli [6]): Not detected
CCCCCCCCOc1cc(Cc2cnc(N)nc2N)ccc1OC	4.91		Log 1/C (Escherichia coli [7]): Not detected
CC1(C)N=C(N)N=C(N)N1c1cccc(CSc2ccccc2)c1			Log 1/C (Escherichia coli [3]): 3.39; Log 1/C (Escherichia coli [4]): 3.52
COc1cccc(OCc2cccc(N3C(N)=NC(N)=NC3(C)C)c2)c1			Log 1/C (Escherichia coli [3]): 3.21; Log 1/C (Escherichia coli [4]): 3.26; Log 1/Ki app [5]: 6.02
COc1ccc(Cc2cnc(N)nc2N)cc1OC [DIAVERIDINE]	6.08	4.46	
COCCOc1cccc(Cc2cnc(N)nc2N)c1	4.33	2.92	
CC(C)(C)c1cccc(OCc2cccc(N3C(N)=NC(N)=NC3(C)C)c2)c1			Log 1/C (Escherichia coli [3]): 4.1; Log 1/C (Escherichia coli [4]): 4.19; Log 1/Ki app [5]: 6.06
CCCCCCCCCCCCCCOc1cccc(N2C(N)=NC(N)=NC2(C)C)c1			Log 1/Ki app [5]: 5.85
CC1(C)N=C(N)N=C(N)N1c1cccc(COc2cccc(CO)c2)c1			Log 1/C (Escherichia coli [3]): 2.38; Log 1/C (Escherichia coli [4]): 2.51; Log 1/Ki app [5]: 6.19
CC1(C)N=C(N)N=C(N)N1c1cccc(OCc2ccc(Cl)c(Cl)c2)c1			Log 1/C (Escherichia coli [3]): 4.13; Log 1/C (Escherichia coli [4]): 4.01; Log 1/Ki app [5]: 6.15
CCCCCCCOc1cccc(Cc2cnc(N)nc2N)c1	4.88	4.84	
COc1cc(Cc2cnc(N)nc2N)cc(OC)c1	6.08	4.55	
CC1(C)N=C(N)N=C(N)N1c1cccc(COc2cccc(C#N)c2)c1			Log 1/C (Escherichia coli [3]): 2.74; Log 1/C (Escherichia coli [4]): 3.02; Log 1/Ki app [5]: 6.05

SMILES	Log 1/C (Escherichia coli [1])	Log 1/C (Escherichia coli [2])	also measured
Cc1nc(N)nc(N)c1-c1ccc(Cl)c(Cl)c1 [METOPRINE]	4.24	4.35	
COc1ccc(Cc2cnc(N)nc2N)cc1	5.24 and 4.77	3.46 and 3.7	
CC1(C)N=C(N)N=C(N)N1c1cccc(OCC23CC4CC(CC(C4)C2)C3)c1			Log 1/C (Escherichia coli [3]): 4.49; Log 1/C (Escherichia coli [4]): 4.63
CC(=O)Nc1ccc(Cc2cnc(N)nc2N)cc1	4.08	3.03	
COc1cc(Cc2cnc(N)nc2N)cc(OC)c1OC [TRIMETHOPRIM]	6.61	5.34	
CCc1nc(N)nc(N)c1-c1ccc(Cl)cc1 [PYRIMETHAMINE]	4.21	3.56	
CCOCc1cccc(N2C(N)=NC(N)=NC2(C)C)c1			Log 1/Ki app [5]: 5.92
CC1(C)N=C(N)N=C(N)N1c1cccc(S(=O)(=O)F)c1	2.5	2	
COCc1cccc(Cc2cnc(N)nc2N)c1	4.68	2.98	
CCOc1cc(Cc2cnc(N)nc2N)ccc1OCc1ccccc1	5.04		Log 1/C (Escherichia coli [8]): Not detected
Cc1cccc(OCc2cccc(N3C(N)=NC(N)=NC3(C)C)c2)c1			Log 1/C (Escherichia coli [3]): 3.27; Log 1/C (Escherichia coli [4]): 3.41; Log 1/Ki app [5]: 6.27
Cc1cccc(Cc2cnc(N)nc2N)c1	4.91	3.29	
COc1cc(Cc2cnc(N)nc2N)cc(OC)c1SC [METIOPRIM]	6.97	5.66	
Cc1cccc(SCc2cccc(N3C(N)=NC(N)=NC3(C)C)c2)c1			Log 1/C (Escherichia coli [3]): 3.87; Log 1/C (Escherichia coli [4]): 3.76; Log 1/Ki app [5]: 6.57
Nc1ncc(Cc2ccc([N+](=O)[O-])cc2)c(N)n1	4.53	3.43	
CCCCCCCCOc1c(OC)cc(Cc2cnc(N)nc2N)cc1OC	5.18		Log 1/C (Escherichia coli [7]): Not detected
CC1(C)N=C(N)N=C(N)N1c1cccc(COc2cccc(Cl)c2)c1			Log 1/Ki app [5]: 6.01
CN(C)c1ccc(Cc2cnc(N)nc2N)cc1	4.94	3.46	
CCCCCCCCCCCOc1cccc(N2C(N)=NC(N)=NC2(C)C)c1			Log 1/C (Escherichia coli [3]): 5.5; Log 1/C (Escherichia coli [4]): 5.5; Log 1/Ki app [5]: 6.19
COCCOc1ccc(Cc2cnc(N)nc2N)cc1	4.61	3.11	
CCCCCCCCCCCCOc1cccc(N2C(N)=NC(N)=NC2(C)C)c1			Log 1/Ki app [5]: 5.88
CCCCOc1cccc(N2C(N)=NC(N)=NC2(C)C)c1			Log 1/C (Escherichia coli [3]): 3.29; Log 1/C (Escherichia coli [4]): 3.49
CC1(C)N=C(N)N=C(N)N1c1cccc(COc2cccc(NC(N)=O)c2)c1			Log 1/Ki app [5]: 5.91
CC1(C)N=C(N)N=C(N)N1c1cccc(COc2cccc(NC(=N)S)c2)c1			Log 1/Ki app [5]: 6.17
Nc1ncc(Cc2cccc(O)c2)c(N)n1	4.35	2.94	
Nc1ncc(Cc2cccc(Cl)c2)c(N)n1	4.92	3.46	
